The record followed here is ChEMBL document CHEMBL2385064, “Selective CB2 agonists with anti-pruritic activity: discovery of potent and orally available bicyclic 2-pyridones” (Bioorg Med Chem, 2013).

In series [1] the target is T1, Cannabinoid receptor 2 (Homo sapiens, UniProt P34972). As to the kind of experiment: Agonist activity at human CB2 receptor expressed in CHO cells assessed as inhibition of forskolin-induced cAMP production. In kind it is functional, cell-based. In short, it runs like this:
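Functional readout is inhibition of forskolin-evoked cAMP accumulation in CHO cells expressing human CB2. IC50 determined from more than four duplicate assay points. Between-day coefficient of variation is 0.63.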
A general note: Cyclic AMP is a second messenger, typically raised through Gs and lowered through Gi signalling.

Series [2] deals with T1, Cannabinoid receptor 2. The series is described as follows: Displacement of [3H]-CP-55,940 from human CB2 receptor expressed in CHO cell membranes. The method, boiled down: (§1)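 Competition binding against [3H]-CP-55,940 on membranes from CHO cells stably expressing recombinant human CB1 or CB2. Between-day coefficient of variation is 0.24 for CB1 and 0.53 for CB2.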
In another series the target is Cannabinoid receptor 1 (Homo sapiens, UniProt P21554). As to the kind of experiment: Displacement of [3H]-CP-55,940 from human CB1 receptor expressed in CHO cell membranes. The method, boiled down: as §1
Background: In a radioligand displacement assay an active substance lowers the binding of a labelled ligand.

For another series, the species on record is Homo sapiens. As to the kind of experiment: Selectivity ratio of Ki for human CB1 receptor to Ki for human CB2 receptor.
For series [3], the target named is T1, Cannabinoid receptor 2. As to the kind of experiment: Agonist activity at human CB2 receptor expressed in CHO cells assessed as inhibition of forskolin-induced cAMP production at 2 uM relative to control. In kind it is functional, cell-based. In short, it runs like this: (§2)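 Forskolin-induced cAMP production measured in human CB2-expressing CHO cells. Emax is the maximum inhibition rate of cAMP production at the indicated concentration.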

Series [4] has as its target T1, Cannabinoid receptor 2. As to the kind of experiment: Agonist activity at human CB2 receptor expressed in CHO cells assessed as inhibition of forskolin-induced cAMP production at 0.2 uM relative to control. In kind it is functional, cell-based. The method, boiled down: as §2
Series [5] has as its target Cannabinoid receptor 2 (Mus musculus) (UniProt P47936). As to the kind of experiment: Displacement of [3H]-CP-55,940 from mouse spleen CB2 receptor expressed in CHO cell membranes.
A short description of series [6]: Volume of distribution at steady state in mouse at 1 mg/kg, iv. Details: dose 1 mg/kg, route intravenous. To be noted: in vivo, read-out: Vdss. The series is classed as ADME, organism-based.
A short description of series [7]: Total plasma clearance in mouse at 1 mg/kg, iv. Further details: dose 1 mg/kg, route intravenous. The series is classed as ADME, organism-based.
In series [8] the target is T1, Cannabinoid receptor 2. The series is described as follows: Agonist activity at human CB2 receptor expressed in CHO cells assessed as inhibition of forskolin-induced cAMP production at 0.02 uM relative to control. The series is classed as functional, cell-based. The method, boiled down:
as §2

The nature of series [9]: Half life in mouse at 1 mg/kg, iv. Details: dose 1 mg/kg, route intravenous. The series is classed as ADME, organism-based. The following applies: in vivo.
In series [10] the test system is Mus musculus. As to the kind of experiment: Toxicity in po dosed ICR mouse assessed as decrease in locomotor activity at 100 mg/kg, po. In kind it is organism-based. Details: dose 100 mg/kg, route oral. The following applies: in vivo.
Series [11] concerns Mus musculus. As to the kind of experiment: Antipruritic activity in ICR mouse assessed as inhibition of compound 48/80-induced scratching-behavior at 100 mg/kg, po administered once before challenge relative to control. In kind it is functional. The method, boiled down:
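Female ICR mice had their backs clipped. Compound was given orally once (n = 6) in sesame oil or 0.5% methylcellulose. Scratching bouts at the site by hind paws were counted for 30 min. Result compared with the vehicle group by Dunnett's t-test (p<0.05).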

Series [12] in a line: Volume of distribution at steady state in mouse at 2 mg/kg, iv. In kind it is ADME, organism-based. Further details: dose 2 mg/kg, route intravenous. To be noted: in vivo, read-out: Vdss.
Series [13] is described as follows: Half life in mouse at 2 mg/kg, iv. Details: dose 2 mg/kg, route intravenous. The following applies: in vivo. The series is classed as ADME, organism-based.
Series [14] has as its system Mus musculus. The series is described as follows: AUC in mouse at 30 mg/kg, po. In kind it is ADME, organism-based, Plasma. Details: dose 30 mg/kg, route oral. To be noted: in vivo.
The subject of series [15] is Mus musculus. The series is described as follows: Oral bioavailability in mouse at 30 mg/kg. In kind it is ADME, organism-based. To be noted: in vivo.
Series [16] in a line: Cmax in mouse at 30 mg/kg, po. In kind it is ADME, organism-based. Further details: dose 30 mg/kg, route oral. The following applies: in vivo.

Activity calls are given as the source filed them. No cut-off for these calls is given here. A value given as a limit tells only on which side of the number the result lay.

Chain of Cannabinoid receptor 1 (P21554 whole entry): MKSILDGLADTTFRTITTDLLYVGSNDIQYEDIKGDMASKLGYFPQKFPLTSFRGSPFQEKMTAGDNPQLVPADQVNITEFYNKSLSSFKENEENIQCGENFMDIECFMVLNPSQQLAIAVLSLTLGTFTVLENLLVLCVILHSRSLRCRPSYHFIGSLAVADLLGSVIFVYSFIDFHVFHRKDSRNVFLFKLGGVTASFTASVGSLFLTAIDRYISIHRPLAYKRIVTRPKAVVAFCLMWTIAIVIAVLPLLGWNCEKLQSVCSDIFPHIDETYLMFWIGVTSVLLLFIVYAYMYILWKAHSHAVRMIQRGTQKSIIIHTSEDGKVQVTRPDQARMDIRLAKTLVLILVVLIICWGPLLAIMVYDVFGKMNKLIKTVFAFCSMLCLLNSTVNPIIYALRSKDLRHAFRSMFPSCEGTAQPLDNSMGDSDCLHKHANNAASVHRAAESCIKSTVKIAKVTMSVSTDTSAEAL
T1 sequence (P34972 whole entry): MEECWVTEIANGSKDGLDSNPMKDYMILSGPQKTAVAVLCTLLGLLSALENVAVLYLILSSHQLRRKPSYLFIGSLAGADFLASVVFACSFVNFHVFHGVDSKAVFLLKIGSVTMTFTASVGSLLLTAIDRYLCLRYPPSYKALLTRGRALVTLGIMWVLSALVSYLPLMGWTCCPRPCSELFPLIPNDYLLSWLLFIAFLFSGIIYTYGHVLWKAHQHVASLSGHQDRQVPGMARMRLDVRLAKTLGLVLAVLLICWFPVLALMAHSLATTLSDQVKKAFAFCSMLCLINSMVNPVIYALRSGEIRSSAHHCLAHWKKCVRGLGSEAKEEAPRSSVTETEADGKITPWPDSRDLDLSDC
Chain of Cannabinoid receptor 2 (Mus musculus) (P47936 whole entry): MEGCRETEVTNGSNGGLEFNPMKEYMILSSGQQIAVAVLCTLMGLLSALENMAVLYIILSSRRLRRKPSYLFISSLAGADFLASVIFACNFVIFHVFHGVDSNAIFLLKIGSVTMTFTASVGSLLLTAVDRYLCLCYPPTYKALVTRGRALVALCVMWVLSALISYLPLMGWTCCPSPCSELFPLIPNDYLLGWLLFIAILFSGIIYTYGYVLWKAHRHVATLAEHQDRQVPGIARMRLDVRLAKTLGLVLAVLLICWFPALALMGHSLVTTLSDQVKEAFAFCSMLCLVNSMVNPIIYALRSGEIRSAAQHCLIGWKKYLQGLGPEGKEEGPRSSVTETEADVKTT

The IC50 is the concentration that inhibits the measured activity by half. As usually defined, the Ki is the dissociation constant of the complex between target and ligand, obtained from inhibition or displacement. The low end stands for a stronger hold on the target, the high end for a looser hold on the target. The Emax is the size of the effect at its maximum, as opposed to the concentration needed. For the compound `CCCCn1c2c(cc(C(=O)NC(C)C)c1=O)CCCCCC2`, the IC50 at Cannabinoid receptor 2 [1] turned out to be 0.0025 µM. For the same compound, the Ki on Cannabinoid receptor 2 [2] worked out at 0.004 µM; on Cannabinoid receptor 1, 0.591 µM. The Ratio Ki in the series listed under Homo sapiens was determined as 148. Further, at Cannabinoid receptor 2 [3], the Emax was 92%.

As for `CCCCn1c2c(cc(C(=O)NCc3ccccc3)c1=O)CCCC2`, on Cannabinoid receptor 2 [1], the IC50 was 0.017 µM. The Ki is 0.017 µM at Cannabinoid receptor 2 [2] and 0.746 µM at Cannabinoid receptor 1. Also, in the series filed under Homo sapiens, the Ratio Ki was 44. Moreover, the Emax at Cannabinoid receptor 2 [3] came out at 76%.

On Cannabinoid receptor 2 [2], `O=C(NCc1ccccc1)c1cc2c(n(CCCN3CCOCC3)c1=O)CCCCCC2` registered a Ki of 0.209 µM. In other words, the sub-micromolar range.

On to `CCCCn1c(C)c(C)cc(NS(=O)(=O)c2ccccc2)c1=O`, for which, on Cannabinoid receptor 2 [2], the Ki was over 5 µM.

On to `CCCCn1c2c(cc(C(=O)NCCc3ccccc3)c1=O)CCCCCC2`, for which the Emax at Cannabinoid receptor 2 [4] worked out at 98%. Further, the Ratio Ki in the series filed under Homo sapiens is 568.

The term clearance denotes a measure of how efficiently the substance is removed, as volume per time. A high value points to a high capacity for elimination. One may read the half-life as how long it takes for the measured level to halve. A low value points to rapid decline. With `CCCCn1c2c(cc(C(=O)NC3CCCCC3)c1=O)CCCCCC2`, the result in [5] was Active. Further, the Vd in [6] amounted to 0.89 L/kg. The IC50 on Cannabinoid receptor 2 [1] was under 0.0002 µM. In series [7], the clearance turned out to be 2.1 L/h/kg. Moreover, the Ratio Ki in the series filed under Homo sapiens worked out at 95. Moreover, the Emax at Cannabinoid receptor 2 [8] came out at 98%. Also, the half-life in series [9] is 18 min.

In the case of `CCCCn1c2c(cc(C(=O)NC3CCN(C)CC3)c1=O)CCCCCC2`, at Cannabinoid receptor 2 [2], the Ki came to 0.147 µM.

As to `CCCCn1c(CC)c(C)cc(C(=O)NCc2ccccc2)c1=O`, the Ki on Cannabinoid receptor 2 [2] amounted to 0.02 µM; on Cannabinoid receptor 1, 0.322 µM. For the same compound, in the series listed under Homo sapiens, the Ratio Ki was 16.

In the case of `CCCCn1c2c(cc(C(=O)NC(C)(C)c3ccccc3)c1=O)CCCCCC2`, the IC50 at Cannabinoid receptor 2 [1] amounted to 0.0002 µM.

`CCCCn1c2c(cc(C(N)=O)c1=O)CCCCCC2`: the Ki was 0.04 µM on Cannabinoid receptor 2 [2] and over 5 µM on Cannabinoid receptor 1. In addition, the Ratio Ki in the series listed under Homo sapiens is over 125.

`CC(C)CCn1c2c(cc(C(=O)NCc3ccccc3)c1=O)CCCCCC2`: the Ki at Cannabinoid receptor 2 [2] turned out to be 0.0009 µM; on Cannabinoid receptor 1 it was 0.009 µM. The Ratio Ki in the series listed under Homo sapiens was 10.

`CCCCn1c2c(cc(C(=O)NCc3ccccc3)c1=O)COCC2` came in with a Ki at Cannabinoid receptor 2 [2] of 0.204 µM. That is a sub-micromolar value.

In general, inhibition in vivo refers to the relative decrease from the control value, in per cent. A word on the AUC: it is the area under the concentration-time curve, a measure of exposure. Higher therefore signals high exposure. As usually defined, the Cmax is the maximum level reached in the sampled fluid or tissue. Regarding `CCCCn1c2c(cc(C(=O)NCc3ccccc3)c1=O)CCCCCC2`, the result in [5] was Active. The Activity entry with Mus musculus [10] is on record as “Non-toxic”. The inhibition in vivo at 100 mg/kg in the series with Mus musculus [11] worked out at 81%. Moreover, the Emax on Cannabinoid receptor 2 [4] is 100%. Moreover, the Vd in [12] stood at 2.29 L/kg. Besides, the half-life in [13] was 16.8 min. The AUC in the series with Mus musculus [14] stood at 0.39 µg·h/mL. Besides, the Ratio Ki in the series listed under Homo sapiens is 593. In the series on Mus musculus [15], this compound had an F of 25%. In series [16], the Cmax turned out to be 0.168 µg/mL.

Consider `CCCCn1c(C)c(C)cc(C(=O)NCc2ccccc2)c1=O`, for which the results for the Ki on Cannabinoid receptor 2 [2] and at Cannabinoid receptor 1 were 0.066 µM and 0.606 µM, respectively.

In the case of `CCCCn1c2c(cc(C(=O)NCc3ccccc3)c1=O)CCC2`, the figures for the Ki at Cannabinoid receptor 2 [2] and at Cannabinoid receptor 1 were 0.016 µM and 0.143 µM, respectively. Moreover, in the series filed under Homo sapiens, the Ratio Ki is 8.9. For the same compound, the Emax on Cannabinoid receptor 2 [3] is 83%.

At Cannabinoid receptor 2 [2], `CCCCn1c(C)c(C)cc(NC(=O)Nc2ccccc2)c1=O` registered a Ki of over 5 µM.
